# Assay outcomes from PubChem.
# Sampled rows, rich in hits. Any-hit rate of the full collection: about 2.3%.
# CAL PDZ FP-1: CAL PDZ (human) peptide binding inhibition | Q9HD26 | purified CAL PDZ, TMR-peptide fluorescence polarization, 1 h | inhibition, % at 24.9 µM | actives 0.92% (n = 300,000) | AID 602252;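 active means mean inhibition of at least 30% with at least half of replicates also reaching 30%; inconclusive means no clear call, values can overlap the other calls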;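 further: 0% = DMSO neutral control and 100% = excess unlabeled competitor peptide PRC23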
# SR-BI HDL uptake: inhibitors of mouse SR-BI mediated HDL lipid uptake. actives 0.96% (n = 320,000). AID 488896. inhibition, % at 12.5 µM. ldlA[mSR-BI] CHO cells, DiI-HDL uptake fluorescence, 3 h. Q61009;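 active means mean replicate inhibition of at least 70% and a set share of replicates each scoring 70 or more; inconclusive means meets just one of the two criteria; inactive means fails both criteria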;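 further: 0% = median of neutral control wells and 100% = median of positive control wells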
# Target sequence (Q61009 whole entry, looked up): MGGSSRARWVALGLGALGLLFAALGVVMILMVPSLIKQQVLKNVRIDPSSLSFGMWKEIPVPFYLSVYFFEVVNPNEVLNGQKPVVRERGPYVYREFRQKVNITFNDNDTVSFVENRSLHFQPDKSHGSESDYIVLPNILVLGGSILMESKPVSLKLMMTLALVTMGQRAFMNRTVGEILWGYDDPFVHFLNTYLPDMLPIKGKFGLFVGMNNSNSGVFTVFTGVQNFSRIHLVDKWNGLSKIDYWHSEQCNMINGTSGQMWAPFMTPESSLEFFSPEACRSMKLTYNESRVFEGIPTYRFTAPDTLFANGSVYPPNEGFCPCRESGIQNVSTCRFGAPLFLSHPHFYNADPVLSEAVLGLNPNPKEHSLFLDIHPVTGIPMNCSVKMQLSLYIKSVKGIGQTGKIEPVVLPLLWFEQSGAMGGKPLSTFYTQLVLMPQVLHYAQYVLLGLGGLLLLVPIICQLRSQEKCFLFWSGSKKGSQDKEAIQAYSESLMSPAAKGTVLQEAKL
# ATG4B inh: ATG4B (human) cysteine protease inhibition | Q9Y4P1 | ATG4B cleavage of LC3-PLA2, NBD-HPC fluorescence, 1 h | inhibition, % at 8.33 µM | actives 0.51% (n = 340,000); in the data active means inhibition above about 40%
# CAL PDZ FP-2: inhibitors of human CAL PDZ peptide binding; actives 0.02% (n = 330,000); inhibition, % at 20 µM; Q9HD26; purified CAL PDZ, TMR-peptide fluorescence polarization, 1 h;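 active means highest replicate inhibition of at least 40%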;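 further: plate controls were DMSO neutral control wells for no effect and unlabeled competitor peptide control wells for full effect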
#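 System: tagged CAL PDZ domain. Schedule: 1 h room-temperature incubation prior to read. Signal: fluorescence polarization (mP). Measure: percent inhibition from loss of millipolarization.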
# SR-BI uptake up: SR-BI HDL lipid transfer activation; CHO ldlA[mSR-BI] cells, DiI-HDL uptake fluorescence, 3 h; 100 = double the neutral-control signal; activation, % at 12.5 µM; actives 0.096% (n = 320,000);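 active means mean replicate activation of at least 60% and every replicate at or above 60%; inconclusive means mean or all-replicate condition met, but not both; inactive means mean below 60% and not all replicates reaching 60%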;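 further: 0% = median plate neutral-control signal and 100% = twice that signal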
#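 Assay system: CHO ldlA[mSR-BI] cells, LDL receptor-null, SR-BI overexpressing; medium: Ham's F12 with 0.5% BSA, HEPES 25 mM, pH 7.4; also added: DiI-HDL 10 µg/mL; timing: 3 h uptake period with compound, 37 °C; signal: DiI fluorescence, bottom read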
# * hit, by the source's call; i = inactive; ? = inconclusive; / = not tested or not shown; + = active, no number; ! = not confirmed by another sample.
SMILES,CAL PDZ FP-1,SR-BI HDL uptake,ATG4B inh,CAL PDZ FP-2,SR-BI uptake up
CC1CCN(CCCn2c(=S)[nH]c3c(sc4ccccc43)c2=O)CC1,50*,-2,-6,12,2
COc1ccc(/C=C2/SC(=O)N(CCC(=O)Nc3ccccc3C(=O)O)C2=S)cc1,-2,-34,12,-2,34
O=C(Nc1ccc2oc(-c3ccccc3)nc2c1)c1cc(-n2cnnc2)ccc1Cl,-4,68,-11,-7,-68
NS(=O)(=O)c1ccc(NC(=O)COC(=O)c2ncc(Cl)c(Cl)c2Cl)cc1,-1,-10,-1,0,10
CCN1C(=O)CCN(C2CCCC2)c2nc(Nc3ccc(C(=O)NC4CCN(C)CC4)cc3OC)ncc21,7,-15,7,2,15
CCOc1ccccc1C(=O)Nc1cc(OC)ccc1OC,/,79*,1,0,-79
Cc1cccc(NC(=O)c2ccc3c(c2)CCN3S(C)(=O)=O)c1,2,39,-4,0,-39
COc1ccc([N+](=O)[O-])cc1NC(=O)c1ccccc1N(C)S(C)(=O)=O,-1,-12,17,0,12
O=[N+]([O-])c1ccc(N/N=C/c2c[nH]c3ccccc23)cc1,1,92*,28,0,-92
COCCOC(=O)c1[nH]c2c(c1C)C(=O)CC(c1cccs1)C2 (stereo not given),-5,/,4,-3,/
CCOC(=O)COc1c(Br)cc(/C=C2\SC(=O)N(CC(=O)N3CCCC3)C2=O)cc1OC,-1,72*,-2,0,-72
COc1ccc(S(=O)(=O)NCC(=O)N(CC2CCCO2)C(C(=O)NC2CCCC2)C(C)C)cc1 (stereo not given),-6,-4,-4,-3,4
Cc1sc2nc(C3CC3)nc(SCC(=O)N3CCc4ccccc4C3)c2c1C,-2,-2,37,-2,2
CC1(C)CC(=O)C(CC(=O)NC2CCCc3ccccc32)C(=O)C1 (stereo not given),106*,-14,10,1,14
CC(O)CNCCCOc1cccc(Oc2ccccc2)c1 (stereo not given),111*,-30,2,134*,30
COc1ccc(-c2nc(CCl)cs2)cc1OC,/,-15,-2,-1,15
COCCCNc1nc(-c2ccncc2)nc2ccccc12,0,75*,-9,-4,-75
O=C(CSc1nc(-c2ccccc2)cc(C(F)(F)F)n1)N1CCOCC1,96*,61,1,-1,-61
COc1ccccc1NS(=O)(=O)c1cccc(C(=O)N/N=C/c2ccc([N+](=O)[O-])o2)c1,3,13,-1,-3,-13
Cc1cccc(N2CCN(CC3CCCCC3)CC2)c1C,47*,-34,6,-1,34
COc1cc(/C=C(\C(=O)O)c2ccc(S(=O)(=O)N3CCCC3)s2)cc(OC)c1,4,-1,-7,-1,1
CC(C)(C)c1cc(C(=O)N/N=C/c2ccccc2O)n(-c2ccccc2)n1,-2,100*,40,0,-100
COc1ccc(OC)c(C2=NS(=O)(=O)N(C)C(C(=O)Nc3ccc(C(C)=O)cc3)=C2)c1,54*,35,-18,0,-35
COCCCNC(=O)C1CCC(=O)N(c2ccc3c(c2)OCO3)C1c1ccc(OC)cc1 (stereo not given),+,/,-4,1,/
O=C(Cc1c(F)cccc1Cl)Nc1nccs1,-4,10,-3,/,-10
SMILES,CAL PDZ FP-1,SR-BI HDL uptake,ATG4B inh,CAL PDZ FP-2,SR-BI uptake up
CC(=O)Nc1ccc(NCC(=O)c2ccccc2)cc1,50*,-8,13,-1,8
COc1ccc(NC(=O)C(NC(=O)Cc2cccs2)c2ccc(C)cc2)cc1 (stereo not given),-13,-65,-8,-2,65*
CNS(=O)(=O)c1cccc(C(=O)OCC(=O)c2ccc3c(c2)OCCO3)c1,45*,-1,-10,-1,1
O=C(CCNS(=O)(=O)c1ccccc1)OCC(=O)c1ccc(Cl)cc1,-5,-7,-4,-3,7
CN(CC(=O)Nc1ccccc1Cl)C(=O)CSc1nncn1C,3,0,-7,-1,0
COc1ccc(/C=C(/C#N)C(=O)Nc2ccccc2C)cc1C(=O)O,-3,-7,2,1,7
CCCCCn1nc(C(=O)N(CC)c2c(N)n(CCCC)c(=O)[nH]c2=O)c2ccccc2c1=O,45*,3,-4,4,-3
O=C(O)c1cccc(Cn2c(Cl)c(/C=N/NC(=O)c3cc4ccccc4cc3O)sc2=O)c1,47*,23,10,/,-23
C=CCn1c(SCC(=O)/C(C#N)=C(\C)N)nc2sc(CC)cc2c1=O,40*!,18,3,0,-18
O=[N+]([O-])c1cccc(/C=N/Nc2cc(Cl)nc(-c3ccccc3)n2)c1,/,74*,-3,-1,-74
c1ccc(-c2nnc(-c3ccccc3)c(-c3c[nH]c4ccccc34)n2)cc1,/,76*,-6,0,-76
C=CC(=O)Nc1cccc(CN2C(=O)N(c3cc(OC)cc(OC)c3)Cc3cnc(NCCCCN(CC)CC)nc32)c1,-6,-16,0,-1,16
CC(C)(C)c1ccc(OCC(=O)Nc2ccc3c4c(cccc24)C(=O)NC3=O)cc1,/,27,-7,-1,-27
CCCn1c(SCC(=O)Nc2cc(Cl)ccc2Cl)n[nH]c1=O,52*,9,-3,-1,-9
COc1ccc(-c2cn3c(C)c(C(=O)Nc4cc(NC(C)=O)ccc4OC)sc3n2)cc1,-1,75*,-11,-2,-75
N/C(=N\O)c1ccc(Oc2ccccc2Cl)c([N+](=O)[O-])c1,-4,0,-5,-1,0
Cc1ccc(C(CCN)c2ccco2)cc1 (stereo not given),-2,-2,-1,0,2
COc1cc2c(cc1NC(=O)C(C)Sc1ccc(C)cc1)oc1ccccc12 (stereo not given),-4,79*,20,0,-79
Cc1ccc(OCCC(=O)OCC(=O)N2CCN(S(=O)(=O)c3ccc(C)cc3)CC2)cc1,-5,-36,-15,-2,36
Cc1c(NC(=O)COc2ccccc2Cl)c(=O)n(-c2ccccc2)n1C,41*,-10,3,-1,10
Cc1[nH]n(-c2cccc3ccccc23)c(=O)c1/C=N/NC(=O)c1cccc([N+](=O)[O-])c1,-9,62,11,-3,-62
C=CCCCCCCCCC(=O)NNC1CC(=O)N(c2ccccc2)C1=O (stereo not given),49*,1,0,0,-1
CCN1CCc2c(sc(NC(=S)NC(=O)c3ccc(Cl)cc3)c2C(N)=O)C1,1,58,5,0,-58
